Assay results from ChEMBL document CHEMBL1129572, “Synthesis and pharmacological properties of novel 8-substituted imidazobenzodiazepines: high-affinity, selective probes for alpha 5-containing GABAA receptors” (J Med Chem, 1996).

Legend:
[1] = molecular target: T1, GABA A receptor alpha-3/beta-2/gamma-2 (Homo sapiens, UniProt P18507+P34903+P47870); assay: Binding affinity for human GABA-A receptor alpha-3-beta-2-gamma-2 expressed in L(tk-) cell membranes
T1 sequence (P47870 whole entry): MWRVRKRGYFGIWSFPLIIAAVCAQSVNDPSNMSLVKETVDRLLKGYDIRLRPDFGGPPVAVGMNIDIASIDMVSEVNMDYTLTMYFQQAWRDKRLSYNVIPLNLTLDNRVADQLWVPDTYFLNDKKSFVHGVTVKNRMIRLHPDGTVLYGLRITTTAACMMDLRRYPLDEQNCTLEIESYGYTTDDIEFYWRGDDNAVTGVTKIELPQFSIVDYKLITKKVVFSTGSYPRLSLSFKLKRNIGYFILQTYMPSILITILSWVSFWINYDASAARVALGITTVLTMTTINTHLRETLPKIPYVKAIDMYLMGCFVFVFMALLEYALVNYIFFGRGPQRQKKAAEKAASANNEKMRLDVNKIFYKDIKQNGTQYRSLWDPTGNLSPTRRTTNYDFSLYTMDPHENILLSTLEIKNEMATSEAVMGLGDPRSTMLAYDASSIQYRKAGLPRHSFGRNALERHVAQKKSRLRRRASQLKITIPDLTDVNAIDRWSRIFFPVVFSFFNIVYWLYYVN
T1 sequence (P18507 whole entry): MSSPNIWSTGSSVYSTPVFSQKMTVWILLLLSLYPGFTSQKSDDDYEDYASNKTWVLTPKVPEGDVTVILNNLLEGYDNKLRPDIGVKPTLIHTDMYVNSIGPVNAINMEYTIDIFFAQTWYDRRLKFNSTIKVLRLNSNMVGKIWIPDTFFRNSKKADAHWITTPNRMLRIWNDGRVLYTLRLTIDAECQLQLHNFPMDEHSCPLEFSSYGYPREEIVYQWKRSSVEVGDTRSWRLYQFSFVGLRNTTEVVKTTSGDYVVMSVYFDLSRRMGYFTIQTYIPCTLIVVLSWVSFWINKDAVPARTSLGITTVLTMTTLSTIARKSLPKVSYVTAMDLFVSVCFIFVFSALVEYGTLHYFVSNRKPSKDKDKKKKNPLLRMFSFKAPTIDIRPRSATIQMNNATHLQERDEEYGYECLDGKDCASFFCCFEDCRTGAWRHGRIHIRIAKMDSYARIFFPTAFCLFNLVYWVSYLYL
T1 sequence (P34903 whole entry): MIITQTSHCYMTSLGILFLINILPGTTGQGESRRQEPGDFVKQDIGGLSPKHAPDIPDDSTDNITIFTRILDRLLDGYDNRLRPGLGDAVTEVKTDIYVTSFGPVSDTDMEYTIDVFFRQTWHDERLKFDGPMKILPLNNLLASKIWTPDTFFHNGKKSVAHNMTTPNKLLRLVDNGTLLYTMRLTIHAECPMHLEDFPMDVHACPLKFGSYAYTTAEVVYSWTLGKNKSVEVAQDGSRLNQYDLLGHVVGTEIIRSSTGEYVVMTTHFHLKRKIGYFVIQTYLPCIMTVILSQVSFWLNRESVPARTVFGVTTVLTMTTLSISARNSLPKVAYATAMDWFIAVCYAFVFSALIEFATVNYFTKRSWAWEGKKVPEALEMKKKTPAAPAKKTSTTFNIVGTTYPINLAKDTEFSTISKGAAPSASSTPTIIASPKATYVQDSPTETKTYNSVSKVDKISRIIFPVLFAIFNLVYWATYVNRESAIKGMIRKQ

Homo sapiens = organism: Homo sapiens; assay: Relative binding affinity for GABA-A receptor alpha-5 over alpha1 subunits
[2] = molecular target: T2, GABA A receptor alpha-2/beta-2/gamma-2 (Homo sapiens, UniProt P18507+P47869+P47870); assay: Binding affinity for human GABA-A receptor alpha-2-beta-2-gamma-2 expressed in L(tk-) cell membranes
T2 sequence (P47870 whole entry): T1 sequence (P47870 whole entry)
T2 sequence (P18507 whole entry): T1 sequence (P18507 whole entry)
T2 sequence (P47869 whole entry): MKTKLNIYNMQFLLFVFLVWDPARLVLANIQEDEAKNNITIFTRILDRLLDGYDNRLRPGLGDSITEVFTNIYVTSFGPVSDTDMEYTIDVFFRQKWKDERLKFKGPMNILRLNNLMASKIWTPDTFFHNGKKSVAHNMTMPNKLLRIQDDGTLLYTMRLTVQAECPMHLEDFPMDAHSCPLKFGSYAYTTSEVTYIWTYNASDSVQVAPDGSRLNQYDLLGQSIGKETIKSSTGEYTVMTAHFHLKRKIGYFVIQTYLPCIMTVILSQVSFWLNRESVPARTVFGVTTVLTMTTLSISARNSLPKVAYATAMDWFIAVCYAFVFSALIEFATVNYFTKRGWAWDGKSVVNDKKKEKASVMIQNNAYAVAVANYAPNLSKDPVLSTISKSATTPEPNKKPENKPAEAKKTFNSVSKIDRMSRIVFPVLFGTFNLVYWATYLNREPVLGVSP

[3] = Binding affinity for human GABA-A receptor alpha-5--beta-2-gamma-2 expressed in L(tk-) cell membranes
How it was run: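 Competition binding on membranes of Ltk cells expressing human αxβ2γ2 receptors. Radioligand was [3H]Ro 15-1788, or [3H]Ro 15-4513 for α6β2γ2. Ki is the mean of two determinations differing by less than 10%.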

[4] = molecular target: GABA A receptor alpha-6/beta-2/gamma-2 (Homo sapiens, UniProt P18507+P47870+Q16445); assay: Binding affinity for human GABA-A receptor alpha-6-beta-2-gamma-2 expressed in L(tk-) cell membranes
[5] = molecular target: T3, GABA-A receptor; alpha-1/beta-2/gamma-2 (Homo sapiens, UniProt P14867+P18507+P47870); assay: Binding affinity for human GABA-A receptor alpha-1-beta-2-gamma-2 expressed in L(tk-) cell membranes
T3 sequence (P14867 whole entry): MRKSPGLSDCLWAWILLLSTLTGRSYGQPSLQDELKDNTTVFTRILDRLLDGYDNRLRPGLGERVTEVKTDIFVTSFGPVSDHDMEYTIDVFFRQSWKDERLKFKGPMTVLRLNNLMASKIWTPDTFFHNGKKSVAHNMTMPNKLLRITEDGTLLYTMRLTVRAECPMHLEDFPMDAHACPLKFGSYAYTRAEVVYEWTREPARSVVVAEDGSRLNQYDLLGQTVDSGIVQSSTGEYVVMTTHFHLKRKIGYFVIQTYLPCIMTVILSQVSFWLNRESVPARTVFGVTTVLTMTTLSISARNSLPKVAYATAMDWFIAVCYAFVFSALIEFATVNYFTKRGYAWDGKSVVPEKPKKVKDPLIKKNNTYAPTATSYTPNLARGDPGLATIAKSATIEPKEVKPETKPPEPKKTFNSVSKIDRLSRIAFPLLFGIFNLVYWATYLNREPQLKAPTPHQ
T3 sequence (P47870 whole entry): T1 sequence (P47870 whole entry)
T3 sequence (P18507 whole entry): T1 sequence (P18507 whole entry)

Mus musculus [6] = organism: Mus musculus; assay: Convulsant activity was evaluated; assay type: functional
How it was run: (§1)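 Adult male NIH/Swiss mice (~30 g) got a single ip injection of graded doses (up to 40 or 80 mg/kg) or vehicle, suspended in 10% diluted Emulphor:90% saline with warming and sonication. They were observed 10 min; tonic/clonic convulsions with loss of righting reflex were scored. CD50 is the dose seizing half the maximal number convulsing, by nonlinear regression.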

Mus musculus [7] = organism: Mus musculus; assay: Dose required for 50% seizure of maximum number of animals; assay type: functional; how it was run: as §1
Mus musculus [8] = organism: Mus musculus; assay: Anticonvulsant activity against convulsions induced by DMCM; assay type: functional
How it was run: (§2)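 Male NIH/Swiss mice (~30 g) given graded ip doses of zolpidem, flumazenil or vehicle in 10% diluted Emulphor:90% saline. 10 min later they were challenged ip with DMCM (7.5 mg/kg) or the convulsant test ligand (20 mg/kg). Convulsions were observed; N = 5–10 per dose. ED50 came from nonlinear regression.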

Mus musculus [9] = organism: Mus musculus; assay: Anticonvulsant activity against convulsions induced by Compound 9; assay type: functional; how it was run: as §2
Mus musculus [10] = organism: Mus musculus; assay: Convulsant activity was evaluated in mice; assay type: functional; how it was run: as §1
[11] = molecular target: GABA-A receptor; anion channel; assay: (§3) Inhibition of [3H]flunitrazepam binding to low affinity GABA-A receptor of rat hippocampal membranes; assay type: cell membranes, Membrane
How it was run: (§4)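 Male Sprague–Dawley rat hippocampal or cerebellar membranes, washed in 50 mM Tris-citrate pH 7.4. They were incubated with ~1 nM [3H]flunitrazepam (final) plus NaCl, 120 min at 0–4 °C, then filtered. Nonspecific binding was set with 10 µM Ro 15-1788. IC50 used 8–12 concentrations; hippocampal data were fitted two-site (F test). Four experiments, mean ± SEM.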

[12] = molecular target: GABA-A receptor; anion channel; assay: Inhibition of [3H]flunitrazepam binding to GABA-A receptor of rat cerebral membranes; assay type: cell membranes, Membrane; how it was run: as §4
[13] = molecular target: T4, Gamma-aminobutyric acid receptor subunit alpha-5 (Rattus norvegicus, UniProt P19969); assay: Inhibition of [3H]flunitrazepam binding to high affinity GABA-A receptor of rat hippocampal membranes; assay type: cell membranes, Membrane; how it was run: as §4
[14] = molecular target: GABA-A receptor; anion channel; assay: as §3; assay type: cell membranes, Membrane; how it was run: as §4; remark: listed apart in the source
[15] = molecular target: T4, Gamma-aminobutyric acid receptor subunit alpha-5; assay: Inhibition of [3H]flunitrazepam binding to alpha5 GABA-A receptor of rat hippocampal membranes; assay type: cell membranes, Membrane; how it was run: as §4
[16] = molecular target: T4, Gamma-aminobutyric acid receptor subunit alpha-5; assay: Inhibition of [3H]flunitrazepam binding to alpha-5 GABA-A receptor of rat hippocampal membranes; assay type: cell membranes, Membrane; how it was run: as §4
Mus musculus [17] = organism: Mus musculus; assay: Proconvulsant potency at which 50% of the animals (mice) convulsed 15 min after receiving PTZ.; assay type: functional; conditions: read-out: PD50
How it was run: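 Mice got a single ip dose of the ligand or vehicle, then PTZ (40 mg/kg ip) 15 min later, and were observed 10 min. N = 5–10 per group. PD50 is the dose at which 50% of animals convulsed, by nonlinear regression.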

T4 sequence (P19969 whole entry): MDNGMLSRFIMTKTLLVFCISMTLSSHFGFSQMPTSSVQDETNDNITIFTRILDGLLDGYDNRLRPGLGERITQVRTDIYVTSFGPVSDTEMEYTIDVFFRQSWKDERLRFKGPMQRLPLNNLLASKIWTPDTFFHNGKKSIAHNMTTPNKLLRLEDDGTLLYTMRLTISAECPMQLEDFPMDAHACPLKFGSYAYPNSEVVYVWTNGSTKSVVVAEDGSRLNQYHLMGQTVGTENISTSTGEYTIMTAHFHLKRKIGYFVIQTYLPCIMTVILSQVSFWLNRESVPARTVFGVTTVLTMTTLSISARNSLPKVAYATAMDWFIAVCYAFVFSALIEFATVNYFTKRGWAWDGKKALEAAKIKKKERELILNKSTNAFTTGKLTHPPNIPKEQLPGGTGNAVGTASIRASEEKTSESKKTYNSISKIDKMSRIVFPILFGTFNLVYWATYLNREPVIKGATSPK
GABA A receptor alpha-6/beta-2/gamma-2, sequence (Q16445 whole entry, one chain of several): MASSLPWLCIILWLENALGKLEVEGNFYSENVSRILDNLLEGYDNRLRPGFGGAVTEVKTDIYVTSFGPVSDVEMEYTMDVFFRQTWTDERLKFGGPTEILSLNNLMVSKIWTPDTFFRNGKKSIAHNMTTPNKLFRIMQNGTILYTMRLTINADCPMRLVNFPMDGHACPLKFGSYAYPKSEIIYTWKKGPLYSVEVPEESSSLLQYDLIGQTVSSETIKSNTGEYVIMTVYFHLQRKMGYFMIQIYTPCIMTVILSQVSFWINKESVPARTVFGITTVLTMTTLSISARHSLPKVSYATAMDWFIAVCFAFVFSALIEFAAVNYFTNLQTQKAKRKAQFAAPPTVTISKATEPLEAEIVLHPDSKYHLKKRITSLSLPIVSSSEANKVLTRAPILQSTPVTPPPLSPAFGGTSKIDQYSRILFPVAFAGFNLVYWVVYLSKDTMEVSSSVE

| SMILES | Ki [1] | Ratio (Homo sapiens) | Ki [2] | Ki [3] | Ki [4] | Ki [5] | CD50 (Mus musculus [7]) | also measured |
| --- | --- | --- | --- | --- | --- | --- | --- | --- |
| CN1Cc2c(C(=O)OC(C)(C)C)ncn2-c2ccc(Br)cc2C1=O | 0.0092 µM | 24 | 0.0107 µM | 0.0005 µM | 0.0094 µM | 0.0114 µM |  |  |
| CC#Cc1ccc2c(c1)C(=O)N(C)Cc1c(C(=O)OCC)ncn1-2 | 0.0165 µM | 6 | 0.0222 µM | 0.0017 µM | > 0.1 µM | 0.0101 µM |  |  |
| C#Cc1ccc2c(c1)C(=O)N(C)Cc1c(C(=O)OCC)ncn1-2 | 0.0258 µM | 60 | 0.0214 µM | 0.0005 µM | 0.0288 µM | 0.0284 µM | 24 mg/kg | Activity (Mus musculus [6]): 70% |
| CCOC(=O)c1ncn2c1CN(C)C(=O)c1cc(CC)ccc1-2 | 0.0261 µM | 13.8 | 0.027 µM | 0.0015 µM | 0.176 µM | 0.0204 µM |  |  |
| CCOC(=O)c1ncn2c1CN(C)C(=O)c1cc(N=[N+]=[N-])ccc1-2 [Ro-154513] |  |  |  | 0.00026 µM |  |  |  |  |
| Cc1ccc(-c2nc3ccc(C)cn3c2CC(=O)N(C)C)cc1 [ZOLPIDEM] |  |  |  |  |  |  |  | ED50 (Mus musculus [8]): 0.4 mg/kg; ED50 (Mus musculus [9]): 7 mg/kg |
| CCOC(=O)c1ncn2c1CN(C)C(=O)c1cc(C#CC[Si](C)(C)C)ccc1-2 | > 0.3 µM |  | > 0.3 µM | > 0.3 µM | > 0.3 µM | > 0.3 µM |  |  |
| CCc1ccc2c(c1)C(=O)N(C)Cc1c(C(=O)OC(C)(C)C)ncn1-2 | 0.0253 µM | 8.6 | 0.056 µM | 0.0017 µM | 0.0229 µM | 0.0148 µM |  |  |
| CCOC(=O)c1ncn2c1CN(C)C(=O)c1cc(C#C[Si](C)(C)C)ccc1-2 | 0.198 µM | 24 | 0.142 µM | 0.005 µM | 0.114 µM |  | 70.9 mg/kg | Activity (Mus musculus [10]): 85% |
| C#Cc1ccc2c(c1)C(=O)N(C)Cc1c(C(=O)OC(C)(C)C)ncn1-2 | 0.0187 µM | 67.3 | 0.0263 µM | 0.0004 µM | 0.0051 µM | 0.0269 µM | 5.9 mg/kg | IC50 [11]: 0.0856 µM; Activity (Mus musculus [10]): 80%; IC50 [12]: 0.0798 µM; IC50 [13]: 0.0006 µM; IC50 [14]: 0.0707 µM; IC50 [15]: 0.0672 µM; IC50 [16]: 0.00033 µM |
| CCOC(=O)c1ncn2c1CN(C)C(=O)c1cc(F)ccc1-2 [FLUMAZENIL] |  |  |  |  |  |  |  | ED50 (Mus musculus [8]): 2.3 mg/kg; ED50 (Mus musculus [9]): 3.8 mg/kg |
| CN1Cc2c(C(=O)OC(C)(C)C)ncn2-c2ccc(C#C[Si](C)(C)C)cc2C1=O | 0.255 µM | 75.5 | 0.143 µM | 0.00261 µM | 0.0586 µM | 0.197 µM | 2.3 mg/kg | Activity (Mus musculus [10]): 22%; ED50 (Mus musculus [17]): 40 mg/kg |
